pIC50: −log10 of the molar value.

The target of series [1] is T1, Autotaxin (Homo sapiens, UniProt Q13822). The series can be described thus: Inhibition of recombinant human ATX assessed as reduction in choline release using LPC(16:0) as substrate incubated for 15 hrs. In outline:
(§1)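 Recombinant human ATX with 16:0 LPC as substrate. Single-point inhibition was tested at 30 μM, and IC50 values were determined.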

Series [2] can be described thus: Protein binding in human plasma measured after 4 hrs by LC-MS/MS analysis. Format: ADME, cell-free. The conditions noted are these: read-out: PPB (converted).
In series [3] the target is T1, Autotaxin. The series can be described thus: Inhibition of recombinant human ATX assessed as reduction in choline release at 30 uM using LPC(16:0) as substrate incubated for 15 hrs relative to control. In outline: as §1
The target of series [4] is T1, Autotaxin. The series can be described thus: Inhibition of LysoPLD activity of ATX in human plasma assessed as reduction in choline release using LPC(16:0) as substrate incubated for 15 hrs. Format: cell-free. In short, it runs like this: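 LysoPLD activity in human plasma with 16:0 LPC as substrate; IC50 determined.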
Series [5] has as its target T1, Autotaxin. The experiment in a line: Selectivity index, ratio of IC50 for LysoPLD activity of ATX in human plasma to IC50 for recombinant human ATX assessed as reduction in choline release using LPC(16:0) as substrate incubated for 15 hrs. In outline: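 Ratio of two IC50 values. One comes from LysoPLD activity in human plasma. The other comes from purified recombinant human ATX. Both assays use 16:0 LPC as substrate.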

Series [6] is described as follows: AUC in Sprague-Dawley rat at 0.5 mg/kg, po administered as single cassette dosing by LC-MS/MS analysis. Format: ADME, organism-based. The conditions noted are these: in vivo. In short, it runs like this:
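Rat cassette dosing, 0.5 mg/kg oral; plasma AUC reported.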

The nature of series [7]: Protein binding in rat plasma measured after 4 hrs by LC-MS/MS analysis. It is filed as ADME, cell-free. Conditions: read-out: PPB (converted).
Series [8] in a line: Drug metabolism in dog hepatocytes assessed as compound isomerization by measuring conversion ratio at 1 uM incubated for 2 hrs by LC-MS/MS analysis. The conditions noted are these: read-out: Drug metabolism. Format: ADME, cell-based, Canis lupus familiaris, Hepatocyte. In outline:
(§2)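 Hepatocytes from human, rat, dog and monkey were incubated with the trans isomer. The conversion ratio is the cis isomer concentration over the sum of cis and trans, 2 h after the start of incubation.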

Series [9] in a line: Drug metabolism in human hepatocytes assessed as compound isomerization by measuring conversion ratio at 1 uM incubated for 2 hrs by LC-MS/MS analysis. It is filed as ADME, cell-based, Hepatocyte. The conditions noted are these: read-out: Drug metabolism. In outline: as §2
Series [10] is described as follows: Drug metabolism in rat hepatocytes assessed as compound isomerization by measuring conversion ratio at 1 uM incubated for 2 hrs by LC-MS/MS analysis. Format: ADME, cell-based, Hepatocyte. The conditions noted are these: read-out: Drug metabolism. In short, it runs like this:
as §2

A short description of series [11]: Drug metabolism in monkey hepatocytes assessed as compound isomerization by measuring conversion ratio at 1 uM incubated for 2 hrs by LC-MS/MS analysis. Format: ADME, cell-based, Macaca mulatta, Hepatocyte. The conditions noted are these: rhesus monkey, read-out: Drug metabolism. In short, it runs like this: as §2
A short description of series [12]: Octanol/phosphate buffer partition coefficient, LogD of compound at pH 7.4 mixed for 1 hr using benchtop-rotator followed by further incubation for 1 hr by ESI-LC-MS/MS analysis. Format: physicochemical.
The nature of series [13]: Metabolic stability in human hepatocytes assessed as parent compound remaining at 1 uM measured after 2 hrs by LC-MS/MS analysis. Format: ADME, cell-based, Hepatocyte. The conditions noted are these: read-out: Stability. In outline:
(§3)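 Human and rat hepatocyte incubation; percent parent remaining after 2 h.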

A short description of series [14]: Plasma clearance in Sprague-Dawley rat at 1 mg/kg, iv by LC-MS/MS analysis. It is filed as ADME, organism-based. In short, it runs like this:
(§4)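 Single-dose rat PK, 1 mg/kg iv and 3 mg/kg po, n = 3. Plasma clearance was taken from the iv dose. Bioavailability was calculated from the iv and oral doses.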

The nature of series [15]: Metabolic stability in rat hepatocytes assessed as parent compound remaining at 1 uM measured after 2 hrs by LC-MS/MS analysis. It is filed as ADME, cell-based, Hepatocyte. The conditions noted are these: read-out: Stability. In short, it runs like this: as §3
The nature of series [16]: Oral bioavailability in Sprague-Dawley rat at 3 mg/kg by LC-MS/MS analysis. It is filed as ADME, organism-based. The conditions noted are these: in vivo. In short, it runs like this:
as §4

In the case of `O=C(O)c1cccc(CC(=O)N2CCc3c(n(Cc4cccc(F)c4)c4ncccc34)C2)c1`, the pIC50 (as a rule, −log10 of the IC50, conventionally taken in molar units) in series [1] was 7.00. The fraction unbound at 4 h in [2] was 0.011.
Take `CC(=O)N1CCc2c(n(Cc3ccccc3)c3ncccc23)C1`: in series [3], the inhibition (usually the drop in the measured response relative to a control, in per cent) came out at 51.6%.
In the case of `CC(C)(CCCC(=O)N1CCc2c(n(Cc3cccc(F)c3)c3ncccc23)C1)C(=O)O`, the results for the pIC50 in series [1] and in [4] were 7.77 and 6.59, respectively. In addition, in series [5], the Ratio IC50 was determined as 15.
For the compound `C[C@]1(C(=O)O)CC[C@H](CC(=O)N2CCc3c(n(Cc4ccc(F)cc4F)c4ncccc34)C2)CC1`, the AUC – broadly, the area under the concentration-time curve, a measure of exposure – in series [6] amounted to 677 ng·h/mL. The values for the pIC50 in [1] and in [4] were 7.66 and 7.60, respectively. Further, the fraction unbound at 4 h was 0.009 in [2] and 0.039 in series [7].
On to `O=C(C[C@H]1CC[C@H](C(=O)O)CC1)N1CCc2c(n(Cc3ccc(F)cc3F)c3ncccc23)C1`, for which the metabolised at 2 h, 1 µM in [8] is 9%; in series [9] it was 29.8%; in [10], 14.4%; in series [11], 21.4%. For the same compound, the pIC50 in [4] is 8.14. The logD (usually the decadic logarithm of the distribution of all forms, ionised or not, between an organic phase and buffer at a given pH) at 1 h in series [12] was 1.15. In addition, the fraction unbound at 4 h in [2] was 0.016; in [7], 0.021.
For the compound `CC(C)(CCC(=O)N1CCc2c(n(Cc3cccc(F)c3)c3ncccc23)C1)CC(=O)O`, the pIC50 in [1] was 7.62.
For the compound `O=C(C[C@H]1CC[C@H](C(=O)O)CC1)N1CCc2c(n(Cc3cccc(F)c3)c3ncccc23)C1`, in [1], the pIC50 is 7.77. In series [12], this compound displayed a logD at 1 h of 1.07. Further, the fraction unbound at 4 h in [2] is 0.007.
With `O=C(O)CCCCC(=O)N1CCc2c(n(Cc3cccc(F)c3)c3ncccc23)C1`, the remaining at 2 h, 1 µM in [13] is 29%; in [15] it was 10%. For the same compound, in [14], the clearance (as a rule, a measure of how efficiently the substance is removed, as volume per time) came out at 7.5 mL/min/kg. Moreover, the pIC50 in series [1] was 7.30. In addition, the bioavailability (usually dose-corrected exposure relative to a reference, in per cent) in series [16] amounted to 30%. The logD at 1 h in [12] is 0.51.
Compound `O=C(CC12CCC(C(=O)O)(CC1)CC2)N1CCc2c(n(Cc3ccc(F)cc3F)c3ncccc23)C1` yielded an AUC in series [6] of 472 ng·h/mL. Further, the values for the pIC50 in [1] and in series [4] were 8.05 and 8.09, respectively. The results for the fraction unbound at 4 h in series [2] and in [7] were 0.009 and 0.043, respectively.

The record behind these values is ChEMBL document CHEMBL4616716, “ONO-8430506: A Novel Autotaxin Inhibitor That Enhances the Antitumor Effect of Paclitaxel in a Breast Cancer Model” (ACS Med Chem Lett, 2020).
